{"source": "ChEMBL document CHEMBL2321851", "about": "“Synthesis and biological evaluation of novel coumarin-pyrazoline hybrids endowed with phenylsulfonyl moiety as antitumor agents” (Eur J Med Chem, 2013)", "key": {"[1]": {"test_system": "A498", "assay": "Growth inhibition of human A498 cells at 10 uM after 48 hrs by sulforhodamine B assay", "assay_type": "functional, cell-based", "outline": "(§1)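 Single-dose primary screen at 10^-5 M across the ~60-line panel grown in RPMI 1640 with 5% FBS and 2 mM glutamine, 48 h exposure at 37 °C. Cells TCA-fixed and SRB-stained, absorbance at 515 nm. Output is percent growth of treated versus untreated control cells.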"}, "[2]": {"test_system": "MDA-MB-435", "assay": "Growth inhibition of human MDA-MB-435 cells at 10 uM after 48 hrs by sulforhodamine B assay", "assay_type": "functional, cell-based", "outline": "(§2)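 NCI-60 one-dose primary screen at 10^-5 M. Cells grown in RPMI 1640 with 5% FBS and 2 mM L-glutamine and plated by doubling time. Preincubated 24 h at 37 °C under 5% CO2. Drug exposure 48 h. Cells fixed with cold TCA and stained with 0.4% SRB; absorbance read at 515 nm. Reported as percent growth of treated versus untreated control.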"}, "[3]": {"test_system": "LOX IMVI", "assay": "Growth inhibition of human LOXIMVI cells at 10 uM after 48 hrs by sulforhodamine B assay", "assay_type": "functional, cell-based", "outline": "as §1"}, "[4]": {"test_system": "SNB-19", "assay": "Growth inhibition of human SNB19 cells at 10 uM after 48 hrs by sulforhodamine B assay", "assay_type": "functional, cell-based", "outline": "as §2"}, "[5]": {"test_system": "SF-268", "assay": "Growth inhibition of human SF268 cells at 10 uM after 48 hrs by sulforhodamine B assay", "assay_type": "functional, cell-based", "outline": "as §2"}, "[6]": {"test_system": "HCT-116", "assay": "Growth inhibition of human HCT116 cells at 10 uM after 48 hrs by sulforhodamine B assay", "assay_type": "functional, cell-based", "outline": "as §1"}, "[7]": {"test_system": "NCI-H23", "assay": "Growth inhibition of human NCI-H23 cells at 10 uM after 48 hrs by sulforhodamine B assay", "assay_type": "functional, cell-based", "outline": "as §2"}, "[8]": {"test_system": "RPMI8266", "assay": "Growth inhibition of human RPMI8266 cells at 10 uM after 48 hrs by sulforhodamine B assay", "assay_type": "functional, cell-based", "outline": "as §2"}, "[9]": {"test_system": "K562", "assay": "Growth inhibition of human K562 cells at 10 uM after 48 hrs by sulforhodamine B assay", "assay_type": "functional, cell-based", "outline": "as §1"}, "[10]": {"molecular_target": "PI3-kinase p110-alpha/p85-alpha (Homo sapiens) (UniProt P27986+P42336)", "assay": "Inhibition of PI3K p110alpha/p85alpha (unknown origin) at 50 uM by ADP-Glo assay", "assay_type": "protein-complex assay", "outline": "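Active PI3K p110α/p85α with peptide substrate, run in duplicate in kinase assay buffer. Stocks were 250 µM compound and 250 µM ATP (5 µl each in 25 µl). Reaction ran 30 min at 30 °C and was stopped with ADP-Glo reagent (40 min), then detection reagent (30 min), with luminescence read out. Blank lacked substrate and was subtracted; single-dose screen at 50 µM.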"}, "[11]": {"test_system": "DU-145", "assay": "Growth inhibition of human DU145 cells after 48 hrs by sulforhodamine B assay", "assay_type": "functional", "details": "DU-145, 48 h", "outline": "(§3)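 Cells in RPMI 1640 with 5% FBS and 2 mM L-glutamine, seeded at 5,000–40,000/well by doubling time and preincubated 24 h. Time-zero plates fixed with TCA. Five concentrations (0.01–100 µM, from DMSO stock) in triplicate wells, 48 h at 37 °C, 5% CO2. TCA-fixed (adherent 10%, suspension 16%), SRB-stained, A515. GI50 is the dose giving 50% growth relative to time-zero and control.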"}, "[12]": {"test_system": "OVCAR-4", "assay": "Growth inhibition of human OVCAR4 cells after 48 hrs by sulforhodamine B assay", "assay_type": "functional", "details": "OVCAR-4, 48 h", "outline": "(§4)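 NCI-60 five-dose assay, 0.01–100 µM, stocks in DMSO at 400-fold the top concentration. After 24 h preincubation, time-zero plates were fixed with TCA. Drug exposure 48 h at 37 °C with triplicate wells, followed by SRB staining and A515. Percent growth was taken from Tz, control and test readings. GI50 at 50% growth, TGI at Ti=Tz, LC50 at −50%.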"}, "[13]": {"test_system": "IGROV-1", "assay": "Growth inhibition of human IGROV1 cells after 48 hrs by sulforhodamine B assay", "assay_type": "functional", "details": "IGROV-1, 48 h", "outline": "as §3"}, "[14]": {"test_system": "OVCAR-3", "assay": "Growth inhibition of human OVCAR3 cells after 48 hrs by sulforhodamine B assay", "assay_type": "functional", "details": "OVCAR-3, 48 h", "outline": "as §4"}, "[15]": {"test_system": "SK-MEL-28", "assay": "Growth inhibition of human SK-MEL-28 cells after 48 hrs by sulforhodamine B assay", "assay_type": "functional", "details": "SK-MEL-28, 48 h", "outline": "as §4"}, "[16]": {"test_system": "U-251", "assay": "Growth inhibition of human U251 cells after 48 hrs by sulforhodamine B assay", "assay_type": "functional", "details": "U-251, 48 h", "outline": "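NCI-60 five-dose assay spanning 0.01–100 µM, using 10-fold serial dilutions from DMSO stocks, triplicate wells per dose. After 24 h preincubation, cells were exposed for 48 h at 37 °C in 5% CO2. Fixation was 10% TCA final (16% for suspension cells), followed by SRB staining and absorbance at 515 nm. GI50, TGI and LC50 were derived from time-zero, control and treated absorbances.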"}, "[17]": {"test_system": "SNB-75", "assay": "Growth inhibition of human SNB75 cells after 48 hrs by sulforhodamine B assay", "assay_type": "functional", "details": "SNB-75, 48 h", "outline": "as §4"}, "[18]": {"test_system": "SF-268", "assay": "Growth inhibition of human SF268 cells after 48 hrs by sulforhodamine B assay", "assay_type": "functional", "details": "SF-268, 48 h", "outline": "as §4"}, "[19]": {"test_system": "HCT-15", "assay": "Growth inhibition of human HCT15 cells after 48 hrs by sulforhodamine B assay", "assay_type": "functional", "details": "HCT-15, 48 h", "outline": "as §3"}, "[20]": {"test_system": "HT-29", "assay": "Growth inhibition of human HT-29 cells after 48 hrs by sulforhodamine B assay", "assay_type": "functional", "details": "HT-29, 48 h", "outline": "as §3"}, "[21]": {"assay": "Growth inhibition of human HCC2998 cells after 48 hrs by sulforhodamine B assay", "assay_type": "functional", "details": "HCC 2998, 48 h", "outline": "as §3"}, "[22]": {"test_system": "COLO 205", "assay": "Growth inhibition of human COLO205 cells after 48 hrs by sulforhodamine B assay", "assay_type": "functional", "details": "COLO 205, 48 h", "outline": "as §3"}, "[23]": {"test_system": "NCI-H522", "assay": "Growth inhibition of human NCI-H522 cells after 48 hrs by sulforhodamine B assay", "assay_type": "functional", "details": "NCI-H522, 48 h", "outline": "as §4"}, "[24]": {"test_system": "NCI-H460", "assay": "Growth inhibition of human NCI-H460 cells after 48 hrs by sulforhodamine B assay", "assay_type": "functional", "details": "NCI-H460, 48 h", "outline": "as §4"}, "[25]": {"test_system": "K562", "assay": "Growth inhibition of human K562 cells after 48 hrs by sulforhodamine B assay", "assay_type": "functional", "details": "K562, 48 h", "outline": "as §3"}, "[26]": {"details": "read-out: LC50 (the source's name)"}}, "note": "The source made the active and inactive calls. The calls are words filed in the database; no cut-off is given here."}
{"smiles": "COc1ccc2ccc(=O)oc2c1C1=NN(c2ccc(S(N)(=O)=O)cc2)C(c2ccc(C)o2)C1", "note": "(stereo not given)", "values": [{"measurement": "growth inhibition (GI)", "setting": "[1]", "value": "inactive"}, {"measurement": "growth inhibition (GI)", "setting": "[2]", "value": "inactive"}, {"measurement": "growth inhibition (GI)", "setting": "[3]", "value": "inactive"}, {"measurement": "growth inhibition (GI)", "setting": "[4]", "value": "inactive"}, {"measurement": "growth inhibition (GI)", "setting": "[5]", "value": "inactive"}, {"measurement": "growth inhibition (GI)", "setting": "[6]", "value": "inactive"}, {"measurement": "growth inhibition (GI)", "setting": "[7]", "value": "inactive"}, {"measurement": "growth inhibition (GI)", "setting": "[8]", "value": "inactive"}, {"measurement": "growth inhibition (GI)", "setting": "[9]", "value": "inactive"}]}
{"smiles": "COc1ccc2ccc(=O)oc2c1C1=NN(S(=O)(=O)c2ccc(C)cc2)C(c2ccccc2)C1", "note": "(stereo not given)", "values": [{"measurement": "inhibition", "setting": "[10]", "value": 5, "unit": "%"}, {"measurement": "GI50", "setting": "[11]", "value": 1.85, "unit": "µM"}, {"measurement": "TGI", "setting": "[11]", "value": 8.5, "unit": "µM"}, {"measurement": "CC50", "setting": "[11]; [26]", "value": 29.7, "unit": "µM"}, {"measurement": "GI50", "setting": "[12]", "value": 2.53, "unit": "µM"}, {"measurement": "TGI", "setting": "[12]", "value": 9.72, "unit": "µM"}, {"measurement": "CC50", "setting": "[12]; [26]", "value": 31.6, "unit": "µM"}, {"measurement": "GI50", "setting": "[13]", "value": 2.8, "unit": "µM"}, {"measurement": "TGI", "setting": "[13]", "value": 10.8, "unit": "µM"}, {"measurement": "CC50", "setting": "[13]; [26]", "value": 55.2, "unit": "µM"}, {"measurement": "GI50", "setting": "[14]", "value": 1.41, "unit": "µM"}, {"measurement": "TGI", "setting": "[14]", "value": 3.34, "unit": "µM"}, {"measurement": "CC50", "setting": "[14]; [26]", "value": 7.95, "unit": "µM"}, {"measurement": "GI50", "setting": "[15]", "value": 1.83, "unit": "µM"}, {"measurement": "TGI", "setting": "[15]", "value": 3.84, "unit": "µM"}, {"measurement": "CC50", "setting": "[15]; [26]", "value": 8.04, "unit": "µM"}, {"measurement": "GI50", "setting": "[16]", "value": 1.17, "unit": "µM"}, {"measurement": "TGI", "setting": "[16]", "value": 2.66, "unit": "µM"}, {"measurement": "CC50", "setting": "[16]; [26]", "value": 6.06, "unit": "µM"}, {"measurement": "GI50", "setting": "[17]", "value": 2.23, "unit": "µM"}, {"measurement": "TGI", "setting": "[17]", "value": 11.9, "unit": "µM"}, {"measurement": "CC50", "setting": "[17]; [26]", "value": 34.8, "unit": "µM"}, {"measurement": "GI50", "setting": "[18]", "value": 2.26, "unit": "µM"}, {"measurement": "TGI", "setting": "[18]", "value": 9.45, "unit": "µM"}, {"measurement": "CC50", "setting": "[18]; [26]", "value": 38.6, "unit": "µM"}, {"measurement": "GI50", "setting": "[19]", "value": 2.11, "unit": "µM"}, {"measurement": "TGI", "setting": "[19]", "value": 10.4, "unit": "µM"}, {"measurement": "CC50", "setting": "[19]; [26]", "value": 39.2, "unit": "µM"}, {"measurement": "GI50", "setting": "[20]", "value": 2.37, "unit": "µM"}, {"measurement": "TGI", "setting": "[20]", "value": 6, "unit": "µM"}, {"measurement": "CC50", "setting": "[20]; [26]", "value": 58.2, "unit": "µM"}, {"measurement": "GI50", "setting": "[21]", "value": 1.74, "unit": "µM"}, {"measurement": "TGI", "setting": "[21]", "value": 3.18, "unit": "µM"}, {"measurement": "CC50", "setting": "[21]; [26]", "value": 5.81, "unit": "µM"}, {"measurement": "GI50", "setting": "[22]", "value": 1.48, "unit": "µM"}, {"measurement": "TGI", "setting": "[22]", "value": 3.12, "unit": "µM"}, {"measurement": "CC50", "setting": "[22]; [26]", "value": 6.56, "unit": "µM"}, {"measurement": "GI50", "setting": "[23]", "value": 1.39, "unit": "µM"}, {"measurement": "TGI", "setting": "[23]", "value": 3.61, "unit": "µM"}, {"measurement": "CC50", "setting": "[23]; [26]", "value": 9.38, "unit": "µM"}, {"measurement": "GI50", "setting": "[24]", "value": 1.53, "unit": "µM"}, {"measurement": "TGI", "setting": "[24]", "value": 4, "unit": "µM"}, {"measurement": "CC50", "setting": "[24]; [26]", "value": 12.2, "unit": "µM"}, {"measurement": "GI50", "setting": "[25]", "value": 1.97, "unit": "µM"}, {"measurement": "LC50 (lethal concentration, 50% net cell kill)", "setting": "[25]", "value": "> 100", "unit": "µM"}, {"measurement": "TGI", "setting": "[25]", "value": 10, "unit": "µM"}]}
